In ChEMBL document CHEMBL1671809, “Discovery of phosphoric acid mono-{2-[(E/Z)-4-(3,3-dimethyl-butyrylamino)-3,5-difluoro-benzoylimino]-thiazol-3-ylmethyl} ester (Lu AA47070): a phosphonooxymethylene prodrug of a potent and selective hA(2A) receptor antagonist” (J Med Chem, 2011):

Experiments:
[1] = Oral bioavailability in Sprague-Dawley rat at 1 mg/kg; type: ADME, organism-based; settings: in vivo
Method in brief: (§1)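 Awake Sprague-Dawley rats carrying a carotid catheter were dosed with 0.5 mg/kg iv or 1 mg/kg po in aqueous 25% cremophore, n = 3 per route. Ten 100 μL blood samples were collected automatically over 20 h. Plasma was assayed by HTLC-MS/MS. Parameters came from a two-compartment model with first-order absorption (po) and elimination.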

Adenosine receptor A2b = target: T1, Adenosine receptor A2b (Homo sapiens, UniProt P29275); experiment: Displacement of [3H]-MRS1754 from human recombinant adenosine A2B receptor expressed in HEK293 cells after 120 mins
T1 sequence (P29275 whole entry): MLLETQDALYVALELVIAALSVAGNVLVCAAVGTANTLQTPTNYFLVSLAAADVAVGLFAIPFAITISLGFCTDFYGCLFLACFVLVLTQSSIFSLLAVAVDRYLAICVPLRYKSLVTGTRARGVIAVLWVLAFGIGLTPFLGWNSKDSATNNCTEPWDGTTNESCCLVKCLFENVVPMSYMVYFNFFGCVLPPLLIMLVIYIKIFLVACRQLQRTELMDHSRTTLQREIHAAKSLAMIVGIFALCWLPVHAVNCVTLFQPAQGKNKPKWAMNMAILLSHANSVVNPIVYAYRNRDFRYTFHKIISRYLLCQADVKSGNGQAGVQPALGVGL

Cytochrome P450 2C9 = Cytochrome P450 2C9 (Homo sapiens, UniProt P11712); experiment: Inhibition of recombinant CYP2C9 after 45 mins; type: ADME
[2] = Primary phase half life in Sprague-Dawley rat at 0.5 mg/kg, iv and 1 mg/kg, po; type: ADME, organism-based; settings: in vivo; method in brief: as §1
Adenosine receptor A3 = target: T2, Adenosine receptor A3 (Homo sapiens, UniProt P0DMS8); experiment: Displacement of [3H]-AB-MECA from human recombinant adenosine A3 receptor expressed in CHO-K1 cells after 60 mins; type: cell-based
T2 sequence (P0DMS8 whole entry): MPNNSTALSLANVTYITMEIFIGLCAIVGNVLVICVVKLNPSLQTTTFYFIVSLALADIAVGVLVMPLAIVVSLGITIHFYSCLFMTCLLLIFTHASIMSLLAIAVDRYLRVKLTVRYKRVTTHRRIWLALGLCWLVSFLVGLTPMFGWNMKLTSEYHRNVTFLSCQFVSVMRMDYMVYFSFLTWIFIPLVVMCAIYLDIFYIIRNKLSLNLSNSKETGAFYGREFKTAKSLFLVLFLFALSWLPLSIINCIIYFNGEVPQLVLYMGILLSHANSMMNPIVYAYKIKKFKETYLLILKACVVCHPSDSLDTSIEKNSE

Hepatocyte = experiment: Intrinsic clearance in rat hepatocytes at 0.2 uM after 60 mins; type: ADME, cell-based, Liver; settings: 1 h
Method in brief: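 Pooled cryopreserved hepatocytes: human (three donors), male Sprague-Dawley rat (two donors), male beagle dog (two donors). Cells at 10^6/mL in DMEM with 5 mM HEPES, 37 C, 15 min preincubation; compound at 0.2 μM. Samples at 0-60 min, depletion by LC-MS/MS. t1/2 scaled to CLint with 120 (human, rat) or 240 (dog) million cells/g liver. n = 1.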

[3] = Protein binding in human serum at 1 uM after 60 mins by LC/MS-MS; type: ADME, cell-free; settings: read-out: PPB (converted)
[4] = Protein binding in dog serum at 1 uM after 60 mins by LC/MS-MS; type: ADME, cell-free, Canis lupus familiaris; settings: read-out: PPB (converted)
[5] = Apparent permeability from basolateral to apical side in human Caco2 cells at 1 uM after 21 to 28 days; type: ADME, cell-based; settings: caco-2
Method in brief: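 Caco-2 cells grown 21-28 days on permeable filters. A 2 mM DMSO stock was diluted into Hanks-HEPES pH 7.4. Dosing solution went into the apical (A-B) or basolateral (B-A) chamber, and the opposite chamber was sampled over 240 min with buffer replacement. Efflux ratio = Papp,B-A/Papp,A-B. Mean ± SD, n = 3.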

Adenosine receptor A2a = Adenosine receptor A2a (Homo sapiens, UniProt P29274); experiment: Displacement of [3H]-ZM241385 from human adenosine A2A receptor expressed in high five cells after 30 mins by scintillation counting
[6] = target: T3, Adenosine receptor A3 (Homo sapiens) (UniProt P0DMS8); experiment: Displacement of [3H]-AB-MECA from human recombinant adenosine A3 receptor expressed in CHO-K1 cells at 10 uM after 60 mins; type: cell-based
T3 sequence (whole entry): T2 sequence (P0DMS8 whole entry)

[7] = Tmax in Sprague-Dawley rat at 1 mg/kg, po; type: ADME, organism-based; design: dose 1 mg/kg, route oral; settings: in vivo; method in brief: as §1
Cytochrome P450 3A4 = Cytochrome P450 3A4 (Homo sapiens, UniProt P08684); experiment: Inhibition of recombinant CYP3A4 after 30 mins; type: ADME
Method in brief: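 Recombinant CYP supersomes incubated in phosphate buffer with eight compound concentrations (40-0.02 μM) and fluorogenic substrates. CYP3A4: resorufin benzyl ether 100 μM, 30 min. Fluorescent metabolite read; IC50 relative to uninhibited controls.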

Sequence of Adenosine receptor A2a (P29274 whole entry): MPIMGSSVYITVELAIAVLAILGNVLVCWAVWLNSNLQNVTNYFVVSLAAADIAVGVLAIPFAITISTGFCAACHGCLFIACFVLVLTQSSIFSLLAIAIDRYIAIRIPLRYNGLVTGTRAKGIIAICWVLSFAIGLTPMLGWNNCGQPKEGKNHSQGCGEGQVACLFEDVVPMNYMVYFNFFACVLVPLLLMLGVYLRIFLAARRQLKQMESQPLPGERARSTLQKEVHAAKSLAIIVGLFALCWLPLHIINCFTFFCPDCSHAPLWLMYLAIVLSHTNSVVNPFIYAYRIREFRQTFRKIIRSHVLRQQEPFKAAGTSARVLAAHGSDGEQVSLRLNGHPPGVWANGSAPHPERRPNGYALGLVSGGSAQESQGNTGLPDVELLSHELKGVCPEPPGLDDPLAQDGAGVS
Sequence of Cytochrome P450 2C9 (P11712 whole entry): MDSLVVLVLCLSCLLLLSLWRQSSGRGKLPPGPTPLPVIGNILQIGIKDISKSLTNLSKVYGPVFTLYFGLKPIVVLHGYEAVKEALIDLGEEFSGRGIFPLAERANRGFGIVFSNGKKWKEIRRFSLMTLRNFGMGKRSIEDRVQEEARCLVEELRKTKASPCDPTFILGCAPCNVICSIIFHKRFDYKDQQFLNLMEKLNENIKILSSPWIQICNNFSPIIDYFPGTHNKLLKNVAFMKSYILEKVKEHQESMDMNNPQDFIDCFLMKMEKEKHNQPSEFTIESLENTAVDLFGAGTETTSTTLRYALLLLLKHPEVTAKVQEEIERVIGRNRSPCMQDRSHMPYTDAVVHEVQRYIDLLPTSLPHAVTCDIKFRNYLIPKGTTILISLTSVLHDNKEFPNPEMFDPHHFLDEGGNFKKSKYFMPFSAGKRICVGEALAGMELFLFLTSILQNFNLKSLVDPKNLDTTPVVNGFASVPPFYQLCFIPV
Sequence of Cytochrome P450 3A4 (P08684 whole entry): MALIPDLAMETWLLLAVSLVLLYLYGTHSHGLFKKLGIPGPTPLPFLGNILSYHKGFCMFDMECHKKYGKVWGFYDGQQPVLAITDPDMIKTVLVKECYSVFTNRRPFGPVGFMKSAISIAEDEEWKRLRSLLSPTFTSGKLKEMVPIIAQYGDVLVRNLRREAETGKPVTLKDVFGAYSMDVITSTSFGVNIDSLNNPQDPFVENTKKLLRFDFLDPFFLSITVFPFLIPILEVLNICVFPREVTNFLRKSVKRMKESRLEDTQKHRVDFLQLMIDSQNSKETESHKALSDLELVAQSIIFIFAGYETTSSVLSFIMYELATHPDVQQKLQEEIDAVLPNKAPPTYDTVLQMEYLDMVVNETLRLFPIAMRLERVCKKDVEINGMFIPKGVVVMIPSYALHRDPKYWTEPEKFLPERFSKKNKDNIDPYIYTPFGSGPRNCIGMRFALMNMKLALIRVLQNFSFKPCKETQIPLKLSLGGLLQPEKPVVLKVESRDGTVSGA

Work on CC(C)(C)CC(=O)Nc1c(F)cc(C(=O)Nc2nccs2)cc1F yielded a bioavailability [1] of 88%, a Ki (Adenosine receptor A2b) of 0.26 µM and an IC50 (Cytochrome P450 2C9) of over 40 µM. It also gave a half-life [2] of 72 min, a Ki (Adenosine receptor A3) of over 10 µM and a CL (Hepatocyte) of 12 mL/min. The fraction unbound at 1 h, 1 µM [3] was 0.15, the fraction unbound at 1 h, 1 µM [4] was 0.13 and the Papp B→A at 1 µM [5] was 670 nm/s. For the same compound, the Ki (Adenosine receptor A2a) was 0.0059 µM, the inhibition [6] was 36% and the Tmax [7] was 30 min. It also gave an IC50 (Cytochrome P450 3A4) of over 40 µM.
